# SR-BI HDL uptake = blocks mouse SR-BI lipid uptake from DiI-HDL. Q61009. inhibition, % at 12.5 µM. 320,000 tested, 0.96% active. ldlA[mSR-BI] CHO cells, DiI-HDL uptake fluorescence, 3 h;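 active = mean replicate inhibition of at least 70% and a set share of replicates each scoring 70 or more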;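 note: 0% = median of neutral control wells and 100% = median of positive control wells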
# Target sequence (Q61009 whole entry, looked up): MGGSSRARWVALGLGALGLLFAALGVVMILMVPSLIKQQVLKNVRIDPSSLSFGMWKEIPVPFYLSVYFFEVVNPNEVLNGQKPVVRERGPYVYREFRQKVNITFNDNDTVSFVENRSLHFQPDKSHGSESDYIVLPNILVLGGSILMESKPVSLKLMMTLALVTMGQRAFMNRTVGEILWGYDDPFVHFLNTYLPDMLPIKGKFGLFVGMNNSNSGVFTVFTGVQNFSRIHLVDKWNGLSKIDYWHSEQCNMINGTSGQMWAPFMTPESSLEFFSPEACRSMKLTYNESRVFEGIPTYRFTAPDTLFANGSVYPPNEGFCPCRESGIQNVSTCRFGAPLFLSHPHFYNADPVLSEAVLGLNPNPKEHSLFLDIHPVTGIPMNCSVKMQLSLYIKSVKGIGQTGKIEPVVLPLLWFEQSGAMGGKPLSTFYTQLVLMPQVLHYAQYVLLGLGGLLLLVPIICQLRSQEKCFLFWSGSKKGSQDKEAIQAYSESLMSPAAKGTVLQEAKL
# CAL PDZ FP-1 = inhibitors of human CAL PDZ peptide binding | Q9HD26 | purified CAL PDZ, TMR-peptide fluorescence polarization, 1 h | inhibition, % at 24.9 µM | 300,000 tested, 0.92% active;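 active = mean inhibition of at least 30% with at least half of replicates also reaching 30%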;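 note: 0% = DMSO neutral control and 100% = excess unlabeled competitor peptide PRC23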
# ATG4B inhibitor = blocks human ATG4B protease cleavage of LC3 substrate; Q9Y4P1; ATG4B cleavage of LC3-PLA2, NBD-HPC fluorescence, 1 h; inhibition, % at 8.33 µM; 340,000 tested, 0.51% active; in the data active = inhibition above about 40%
# SR-BI DiI-HDL act = SR-BI HDL lipid transfer activation | activation, % at 12.5 µM | 320,000 tested, 0.096% active | AID 504775 | CHO ldlA[mSR-BI] cells, DiI-HDL uptake fluorescence, 3 h; 100 = double the neutral-control signal;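 active = mean replicate activation of at least 60% and every replicate at or above 60%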;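 note: 0% = median plate neutral-control signal and 100% = twice that signal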
#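 System: CHO ldlA[mSR-BI] cells / Medium: HEPES-buffered (25 mM, pH 7.4) F12 plus 0.5% BSA / Probe or stimulus: labelled HDL, 10 µg/mL / Doses: single compound concentration, delivered by pin transfer / Schedule: 3 h, 37 °C / Measured by: DiI fluorescence, bottom read / Measure: cell-associated DiI fluorescence as measure of HDL uptake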
# CAL PDZ FP-2 = blocks peptide binding to human CAL PDZ domain | Q9HD26 | purified CAL PDZ, TMR-peptide fluorescence polarization, 1 h | inhibition, % at 20 µM | 330,000 tested, 0.02% active;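 active = highest replicate inhibition of at least 40%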;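 note: plate controls were DMSO neutral control wells for no effect and unlabeled competitor peptide control wells for full effect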
#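 Material – purified CerCALP PDZ construct · Detection – FP readout, S and P plane fluorescence · Measure – percent inhibition from loss of millipolarization · Controls – unlabelled peptide for full inhibition, DMSO wells as neutral · Probe or stimulus – TMR-labelled reporter peptide T*-PRC34 bound in PDZ groove · Times – 1 h at RT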
# Active calls of the source: *; . = not tested or not shown. Most compounds without a hit are left out; they make up all but 2.3% or so of the library.
SMILES,SR-BI HDL uptake,CAL PDZ FP-1,ATG4B inhibitor,SR-BI DiI-HDL act,CAL PDZ FP-2
CCOc1ccc(S(=O)(=O)N2CCC(C(=O)NC3CC3)CC2)cc1C,-5.3,.,-2.8,5.3,-1.7
CC1(C)c2[nH]c3ccccc3c2C[C@@H]2C(=O)N(c3cc(F)ccc3F)C(=O)N21,77.2*,-0.5,-6.4,-77.2,1.1
CC(C)COc1ccc(C(=O)Nc2ccc(NC(=O)c3ccco3)c(Cl)c2)cc1,69.1,-2.0,-6.8,-69.1,0.3
O=C(N/N=C/c1c[nH]c2ccccc12)c1ccncc1,-12.2,3.6,5.9,12.2,-0.3
CC(Oc1ccccc1)C(=O)N=C1SC2CS(=O)(=O)CC2N1CCc1ccccc1 (configuration not stated),8.3,-2.3,-2.1,-8.3,-2.7
CCOc1ccc(CCN2C(=O)C(=O)N([C@@H](Cc3ccc(O)cc3)CN3CCC[C@@H]3CN3C(=O)C(=O)NC[C@@H]3Cc3ccccc3)C[C@@H]2Cc2ccccc2)cc1,8.4,-6.7,.,-8.4,-1.7
O=C(Cn1[nH]c(=O)c2ccccc2c1=O)OCC(=O)N1CCCc2ccccc21,-18.2,69.3*,-8.5,18.2,-2.2
O=c1cc[nH]c2c1ccc1cccnc12,10.6,-1.8,-1.4,-10.6,-0.1
Cc1cc(C(=O)NCc2ccc3c(c2)OCO3)ccc1[N+](=O)[O-],2.8,68.9*,0.1,-2.8,.
Cc1sc(N/N=C/c2cccs2)nc1-c1ccccc1,72.6*,-2.0,12.0,-72.6,-2.0
CCOC(=O)c1c(NC(=O)Nc2ccccc2)sc(C)c1C,85.5*,8.2,2.0,-85.5,2.5
S=C(NCCc1ccccc1)N1CCN(Cc2ccc(Cl)c(Cl)c2)CC1,26.3,11.1,3.6,-26.3,-1.3
COc1ccc(-c2nc(-c3ccc(NC(=O)c4ccc(Br)o4)cc3)no2)cc1OC,78.5*,-4.4,0.1,-78.5,.
COC(=O)c1cccc(NC(=O)Cc2nc(-c3ccccc3)sc2-c2ccc(C)cc2)c1,71.3*,-2.9,-1.9,-71.3,-0.2
CC1CC(=O)N(CC(=O)NCc2ccccc2)c2ccccc2S1(=O)=O (configuration not stated),-3.5,.,2.6,3.5,1.1
CCOc1ccccc1C(=O)NCC(=O)NCCSc1ccc(Br)cc1,55.0,-1.0,-5.3,-55.1,-1.6
COc1ccc(Nc2ccc(C(N)=O)cc2[N+](=O)[O-])cc1,2.1,-2.6,31.8,-2.1,-1.7
Cc1cc(Nc2ccc(Br)cc2)nc(-c2ccccc2O)n1,75.1*,-2.2,-1.8,-75.1,-2.2
COc1ccccc1C(=O)Nc1cc2cc(Br)ccc2oc1=O,99.8*,0.4,-7.6,-15.0,-2.5
CCc1nc2ccccc2n1CC(O)COCC1CC=CCC1 (configuration not stated),1.7,43.0*,-6.1,-1.7,-0.2
O=C(CCl)N1CCCC1c1ccc2c(c1)OCCO2 (configuration not stated),2.9,-5.8,10.7,-2.9,-0.2
Cc1c(C(=O)N2CCCCC2)c(S(=O)(=O)NCc2ccccc2Cl)c(C)n1C,-13.2,37.8*,0.0,13.2,-1.8
O=C(CN1CCN(CC(=O)Nc2cccc(F)c2)CC1)Nc1ccc(-c2ccccc2)cc1,-19.6,58.3*,-5.9,19.6,-1.0
Cc1ccc(NC(=O)c2cccs2)cc1NC(=O)c1cccnc1,22.4,104.9*,2.7,-22.4,-0.7
C/C(CC(=O)Nc1ccc2c(c1)OCCO2)=N\NC(=O)COc1ccc(C)cc1,-27.6,-1.3,-7.5,27.6,-0.8
SMILES,SR-BI HDL uptake,CAL PDZ FP-1,ATG4B inhibitor,SR-BI DiI-HDL act,CAL PDZ FP-2
COc1ccc(CCNC(=O)CN(c2cc(C)cc(C)c2)S(=O)(=O)c2c(C)noc2C)cc1OC,8.0,-4.1,-2.7,-8.0,-1.0
O=S(=O)(N[C@H](CO)c1ccccc1)c1ccc(Br)cc1F,30.1,-2.5,5.1,-30.1,2.2
COc1ccc2nc(C)c3c(c2c1)OC(C(C)(Cl)Br)C3 (configuration not stated),71.3*,-4.9,-1.5,-71.3,-2.7
CCOC(=O)C(C)Sc1ccc2nnc(CCNS(=O)(=O)c3ccccc3)n2n1 (configuration not stated),-12.7,8.0,-0.8,12.7,-1.0
CC(=O)c1ccc(N2CCN(S(=O)(=O)c3c(C(=O)N4CCCCC4)c(C)n(C)c3C)CC2)cc1,-5.5,8.8,0.2,.,-1.9
CCc1ccc(NC(=O)C2CCN(S(=O)(=O)c3ccc4c(c3)CC(C)N4C(C)=O)CC2)cc1 (configuration not stated),40.4,-3.1,-7.9,-40.4,-0.1
O=C(NCc1ccc2c(c1)OCO2)c1ccc(Cl)nc1,2.0,98.9*,3.4,-2.0,-0.1

# Assay outcomes: PubChem, several laboratories
